ChEMBL document CHEMBL4811272, “A new sulfated triterpene glycoside from the sea cucumber Colochirus quadrangularis, and evaluation of its antifungal, antitumor and immunomodulatory activities” (Bioorg Med Chem, 2021)
Values after ≈ are worked out from the molar mass of the structure shown.

Tests used:
[1] = tested on: Candida albicans; test: Antifungal activity against Candida albicans ATCC 76615 by microplate reader assay; assay type: functional; conditions: ATTCC76615
Method in brief: (§1)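 Broth microdilution read by optical density at 630 nm. MIC80 is the first well with about 80% less growth than the drug-free well. Each concentration was run in three replicate wells, and values are means of three independent experiments.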

[2] = Cytotoxicity against human HO-8910 cells assessed as reduction in cell viability by sulforhodamine B assay; assay type: functional, cell-based
Method in brief: (§2)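 Cells were kept in RPMI-1640 with 10% FBS, 2 mM L-glutamine, 50 μM β-mercaptoethanol and penicillin/streptomycin, at 37 °C in 5% CO2. SRB assay used 100, 10, 1, 0.1 and 0.01 μM, each in triplicate. Percent inhibition was calculated against solvent control OD. IC50 came from Logit curve fitting and is the mean of three independent experiments.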

[3] = tested on: SPC-A4; test: Cytotoxicity against human SPC-A4 cells assessed as reduction in cell viability by sulforhodamine B assay; assay type: functional, cell-based; method in brief: as §2
[4] = tested on: HL-60; test: Cytotoxicity against human HL-60 cells assessed as reduction in cell viability by sulforhodamine B assay; assay type: functional, cell-based; method in brief: as §2
[5] = tested on: HCT-116; test: Cytotoxicity against human HCT-116 cells assessed as reduction in cell viability by sulforhodamine B assay; assay type: functional, cell-based; method in brief: as §2
[6] = tested on: MKN-28; test: Cytotoxicity against human MKN-28 cells assessed as reduction in cell viability by sulforhodamine B assay; assay type: functional, cell-based; method in brief: as §2
[7] = tested on: Candida parapsilosis; test: Antifungal activity against clinical strain Candida parapsilosis by microplate reader assay; assay type: functional; conditions: Lodderomyces parapsilosis; method in brief: as §1
[8] = tested on: A549; test: Cytotoxicity against human A549 cells assessed as reduction in cell viability by sulforhodamine B assay; assay type: functional, cell-based; method in brief: as §2
[9] = tested on: Bel-7402; test: Cytotoxicity against human Bel-7402 cells assessed as reduction in cell viability by sulforhodamine B assay; assay type: functional, cell-based; method in brief: as §2
[10] = tested on: MCF7; test: Cytotoxicity against human MCF7 cells assessed as reduction in cell viability by sulforhodamine B assay; assay type: functional, cell-based; method in brief: as §2
[11] = tested on: Candida tropicalis; test: Antifungal activity against clinical strain Candida tropicalis by microplate reader assay; assay type: functional; method in brief: as §1
[12] = tested on: Cryptococcus neoformans; test: Antifungal activity against Cryptococcus neoformans ATCC 32609 by microplate reader assay; assay type: functional; conditions: ATTCC32609; method in brief: as §1
[13] = tested on: Bel-7402; test: Antitumor activity against human Bel-7402 cells implanted in BALB/c-nu mouse assessed as tumor growth inhibition at 100 mg/kg, IG administered everyday for 7 days relative to control; assay type: functional; conditions: Bel-7402, po, 168 h, time 7 day, read-out: TGI
[14] = tested on: CCRF S-180; test: Antitumor activity against mouse S-180 cells implanted in KM mouse assessed as tumor growth inhibition at 25 mg/kg, IG administered everyday for 7 days relative to control; assay type: functional; conditions: CCRF S-180, po, 168 h, time 7 day, read-out: TGI
Method in brief: (§3)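 S-180 or H22 cells, about 2.5 × 10⁶ per mouse, injected s.c. in the right axilla of wild-type KM mice. Randomized after 24 h and dosed intragastrically for 7 days; sacrificed 24 h after the last dose. TGI = (W_C − W_T)/W_C × 100% from average tumor weight. n = 8; one-way ANOVA vs vehicle.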

[15] = tested on: H22; test: Antitumor activity against mouse H22 cells implanted in KM mouse assessed as tumor growth inhibition at 25 mg/kg, IG administered everyday for 7 days relative to control; assay type: functional; conditions: H22, po, 168 h, time 7 day, read-out: TGI; method in brief: as §3
[16] = tested on: Pyricularia oryzae; test: Antifungal activity against Pyricularia oryzae P-2B by measuring minimum morphological deformation concentration; assay type: functional; conditions: read-out: MEC

Row | SMILES | MIC80 [1] | IC50 [2] | IC50 [3] | IC50 [4] | IC50 [5] | IC50 [6] | MIC80 [7] | IC50 [8] | IC50 [9] | IC50 [10] | MIC80 [11] | MIC80 [12] | inhibition in vivo at 100 mg/kg [13] | inhibition in vivo at 25 mg/kg [14] | inhibition in vivo at 25 mg/kg [15] | minimal effective concentration [16]
1 | C=C(C)CCC[C@]1(C)OC(=O)[C@]23CC[C@@H]4C(=CCC5C(C)(C)[C@@H](O[C@@H]6OC[C@@H](OS(=O)(=O)[O-])[C@H](O)[C@H]6O[C@@H]6O[C@H](C)[C@@H](O[C@@H]7OC[C@@H](O)[C@H](O[C@@H]8O[C@H](CO)[C@@H](O)[C@H](OC)[C@H]8O)[C@H]7O)[C@H](O)[C@H]6O)CC[C@@]54C)[C@]2(C)CC(=O)[C@@H]31.[Na+] (some centres not stated) | 25 µg/mL | 1900 nM | 1500 nM | 1950 nM | 1090 nM | 1820 nM | 25 µg/mL | 1300 nM | 1300 nM | 1560 nM | 25 µg/mL | 25 µg/mL |  |  |  | 
2 | C=C(C)CCC[C@]1(C)OC(=O)[C@]23CC[C@@H]4C(=CCC5C(C)(C)[C@@H](O[C@@H]6OC[C@@H](OS(=O)(=O)O)[C@H](O)[C@H]6O[C@@H]6O[C@H](C)[C@@H](O[C@@H]7OC[C@@H](O)[C@H](O[C@@H]8O[C@H](CO)[C@@H](O)[C@H](OC)[C@H]8O)[C@H]7OS(=O)(=O)O)[C@H](O)[C@H]6O)CC[C@@]54C)[C@]2(C)C[C@H](OC(C)=O)[C@@H]31.[Na+].[Na+].[Na+] (some centres not stated) | 4 µg/mL | 1900 nM | 1300 nM | 650 nM | 930 nM | 2030 nM | 4 µg/mL | 750 nM | 1300 nM | 1790 nM | 8 µg/mL | 16 µg/mL |  |  |  | 
3 | OC(Cn1cncn1)(Cn1cncn1)c1ccc(F)cc1F [FLUCONAZOLE] | 0.25 µg/mL (≈ 0.816 µM) |  |  |  |  |  | 0.5 µg/mL (≈ 1.63 µM) |  |  |  | 1 µg/mL (≈ 3.27 µM) | 2 µg/mL (≈ 6.53 µM) |  |  |  | 
4 | O=c1[nH]c(=O)n(C2CCCO2)cc1F (configuration not stated) [TEGAFUR] |  |  |  |  |  |  |  |  |  |  |  |  | 81.8% |  |  | 
5 | CN(C/C=C/C#CC(C)(C)C)Cc1cccc2ccccc12 [TERBINAFINE] | 32 µg/mL (≈ 110 µM) |  |  |  |  |  | < 0.125 µg/mL |  |  |  | < 0.125 µg/mL | < 0.125 µg/mL |  |  |  | 
6 | O=c1[nH]cc(F)c(=O)[nH]1 [FLUOROURACIL] |  |  |  |  |  |  |  |  |  |  |  |  |  | 39.4% | 39.4% | ≤ 5 µg/mL
7 | CO[C@@H]1[C@@H](O)[C@H](O[C@@H]2[C@@H](O)[C@H](O[C@H]3[C@H](O)[C@@H](O)[C@H](O[C@H]4[C@H](O[C@H]5CC[C@@]6(C)C(CC=C7[C@H]6CC[C@]68C(=O)O[C@@](C)(CCC=C(C)C)[C@H]6[C@@H](OC(C)=O)C[C@@]78C)C5(C)C)OC[C@@H](OS(=O)(=O)[O-])[C@@H]4O)O[C@@H]3C)OC[C@H]2O)O[C@H](CO)[C@H]1O.[Na+] (some centres not stated) | 20 µg/mL | 2320 nM | 3670 nM | 1650 nM | 1610 nM | 2810 nM | 32 µg/mL | 1700 nM | 2400 nM | 2300 nM | 30 µg/mL | 25 µg/mL |  |  |  | 
8 | CCC(C)n1ncn(-c2ccc(N3CCN(c4ccc(OCC5COC(Cn6cncn6)(c6ccc(Cl)cc6Cl)O5)cc4)CC3)cc2)c1=O (configuration not stated) [ITRACONAZOLE] | < 0.125 µg/mL |  |  |  |  |  | < 0.125 µg/mL |  |  |  | 1 µg/mL (≈ 1.42 µM) | 2 µg/mL (≈ 2.83 µM) |  |  |  | 
